Measured values reported in ChEMBL document CHEMBL1127321, “Synthesis and photodynamic activities of silicon 2,3-naphthalocyanine derivatives” (J Med Chem, 1994).

How the values were obtained:
[1] = Tested for extracellular drug concentration required to kill 50 percent of V-79 cells after one hour incubation period; settings: Chinese hamster, V79 cells; read-out: LD50
[2] = Tested for extracellular drug concentration required to kill 50 percent of V-79 cells after one hour incubation period and subsequent exposure red light; settings: Chinese hamster, V79 cells; read-out: LD50
Mus musculus [3] = assay: Mean tissue uptake in muscle determined in tumor-bearing mice after 2 day by intravenous administration at 1 umol/kg; assay type: functional
In short: (§1)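 Male BALB/c AnN mice carrying intradermal EMT-6 tumours on the hind thighs (2×10^5 cells; used 6-8 days later at 4-8 mm diameter) received 1 μmol/kg iv via the tail vein in 10% Cremophor emulsion. Plasma from orbital-sinus blood and excised tissue were extracted with DMF overnight at 37 °C, then centrifuged. Dye was read by fluorescence (ex 766, em 780 nm) against per-tissue calibration curves. Mean with SE, n = 3.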

Mus musculus [4] = assay: Tested for plasma concentration in tumor-bearing mice after 7 day by intravenous administration at 1 umol/kg; assay type: functional
In short: as §1

Mus musculus [5] = assay: Tested for plasma concentration in tumor-bearing mice after 3 day by intravenous administration at 1 umol/kg; assay type: functional
In short: as §1

Mus musculus [6] = assay: Tested for plasma concentration in tumor-bearing mice after 6 hour by intravenous administration at 1 umol/kg; assay type: functional
In short: as §1

[7] = Tumor/muscle uptake ratio after 3 days; assay type: functional, Muscle tissue
In short: (§2)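 The ratio of tumour uptake (μg/g) to muscle uptake (μg/g), or to plasma concentration (μg/mL), was taken at each time point. Mice were EMT-6-bearing BALB/c (n = 3) given 1 μmol/kg iv in 10% Cremophor emulsion. Dye was measured by fluorescence (ex 766, em 780 nm) in DMF extracts and quantified against tissue-specific calibration curves.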

[8] = Tumor/muscle uptake ratio after 2 day; assay type: functional, Muscle tissue
In short: as §2

Mus musculus [9] = assay: Mean tissue uptake in tumor determined in tumor-bearing mice after 12 hour by intravenous administration at 1 umol/kg; assay type: functional
In short: as §1

Mus musculus [10] = assay: Mean tissue uptake in muscle determined in tumor-bearing mice after 6 hour by intravenous administration at 1 umol/kg; assay type: functional
In short: as §1

[11] = Tumor/plasma uptake ratio after 1 hr; assay type: functional
In short: as §2

Mus musculus [12] = assay: Tested for plasma concentration in tumor-bearing mice after 3 hour by intravenous administration at 1 umol/kg; assay type: functional
In short: as §1

Mus musculus [13] = assay: Mean tissue uptake in muscle determined in tumor-bearing mice after 7 days by intravenous administration at 1 umol/kg; assay type: functional
In short: as §1

Mus musculus [14] = assay: Mean tissue uptake in tumor determined in tumor-bearing mice after 3 hour by intravenous administration at 1 umol/kg; assay type: functional
In short: as §1

Mus musculus [15] = assay: Mean tissue uptake in muscle determined in tumor-bearing mice after 3 hour by intravenous administration at 1 umol/kg; assay type: functional
In short: as §1

Mus musculus [16] = assay: Mean tissue uptake in tumor determined in tumor-bearing mice after 1 hour by intravenous administration at 1 umol/kg; assay type: functional
In short: as §1

Mus musculus [17] = assay: Tested for plasma concentration in tumor-bearing mice after 12 hour by intravenous administration at 1 umol/kg; assay type: functional
In short: as §1

[18] = Tumor/plasma uptake ratio after 2 day; assay type: functional
In short: as §2

Mus musculus [19] = assay: Tested for plasma concentration in tumor-bearing mice after 2 day by intravenous administration at 1 umol/kg; assay type: functional
In short: as §1

Mus musculus [20] = assay: Mean tissue uptake in tumor determined in tumor-bearing mice after 7 day by intravenous administration at 1 umol/kg; assay type: functional
In short: as §1

[21] = Tumor/muscle uptake ratio after 1 day; assay type: functional, Muscle tissue
In short: as §2

Mus musculus [22] = assay: Mean tissue uptake in tumor determined in tumor-bearing mice after 3 day by intravenous administration at 1 umol/kg; assay type: functional
In short: as §1

Mus musculus [23] = assay: Mean tissue uptake in skin determined in tumor-bearing mice after 3 days by intravenous administration at 1 umol/kg; assay type: functional
In short: as §1

[24] = Tumor/muscle uptake ratio after 7 days; assay type: functional, Muscle tissue
In short: as §2

Mus musculus [25] = assay: Mean tissue uptake in tumor determined in tumor-bearing mice after 1 day by intravenous administration at 1 umol/kg; assay type: functional
In short: as §1

Mus musculus [26] = assay: Mean tissue uptake in tumor determined in tumor-bearing mice after 2 day by intravenous administration at 1 umol/kg; assay type: functional
In short: as §1

Mus musculus [27] = assay: Mean tissue uptake in muscle determined in tumor-bearing mice after 1 day by intravenous administration at 1 umol/kg; assay type: functional
In short: as §1

Mus musculus [28] = assay: Mean tissue uptake in skin determined in tumor-bearing mice after 1 day by intravenous administration at 1 umol/kg; assay type: functional
In short: as §1

Mus musculus [29] = assay: Tested for plasma concentration in tumor-bearing mice after 1 day by intravenous administration at 1 umol/kg; assay type: functional
In short: as §1

Mus musculus [30] = assay: Mean tissue uptake in skin determined in tumor-bearing mice after 12 hr by intravenous administration at 1 umol/kg; assay type: functional
In short: as §1

[31] = Tumor/plasma uptake ratio after 3 hr; assay type: functional
In short: as §2

[32] = Tumor/plasma uptake ratio after 12 hr; assay type: functional
In short: as §2

Mus musculus [33] = assay: Mean tissue uptake in skin determined in tumor-bearing mice after 1 hr by intravenous administration at 1 umol/kg; assay type: functional
In short: as §1

[34] = Tumor/plasma uptake ratio after 1 day; assay type: functional
In short: as §2

Mus musculus [35] = assay: Tested for plasma concentration in tumor-bearing mice after 1 hour by intravenous administration at 1 umol/kg; assay type: functional
In short: as §1

Mus musculus [36] = assay: Mean tissue uptake in tumor determined in tumor-bearing mice after 6 hour by intravenous administration at 1 umol/kg; assay type: functional
In short: as §1

[37] = Tumor/plasma uptake ratio after 3 days; assay type: functional
In short: as §2

[38] = Tumor/plasma uptake ratio after 6 hr; assay type: functional
In short: as §2

Mus musculus [39] = assay: Mean tissue uptake in skin determined in tumor-bearing mice after 2 day by intravenous administration at 1 umol/kg; assay type: functional
In short: as §1

Mus musculus [40] = assay: Mean tissue uptake in muscle determined in tumor-bearing mice after 3 days by intravenous administration at 1 umol/kg; assay type: functional
In short: as §1

[41] = Tumor/muscle uptake ratio after 12 hr; assay type: functional, Muscle tissue
In short: as §2

Mus musculus [42] = assay: Mean tissue uptake in skin determined in tumor-bearing mice after 3 hr by intravenous administration at 1 umol/kg; assay type: functional
In short: as §1

Mus musculus [43] = assay: Mean tissue uptake in skin determined in tumor-bearing mice after 7 days by intravenous administration at 1 umol/kg; assay type: functional
In short: as §1

[44] = Tumor/muscle uptake ratio after 1 hr; assay type: functional, Muscle tissue
In short: as §2

Mus musculus [45] = assay: Mean tissue uptake in muscle determined in tumor-bearing mice after 12 hour by intravenous administration at 1 umol/kg; assay type: functional
In short: as §1

Mus musculus [46] = assay: Mean tissue uptake in skin determined in tumor-bearing mice after 6 hr by intravenous administration at 1 umol/kg; assay type: functional
In short: as §1

[47] = Tumor/muscle uptake ratio after 3 hr; assay type: functional, Muscle tissue
In short: as §2

[48] = Tumor/muscle uptake ratio after 6 hr; assay type: functional, Muscle tissue
In short: as §2

Mus musculus [49] = assay: Mean tissue uptake in muscle determined in tumor-bearing mice after 1 hour by intravenous administration at 1 umol/kg; assay type: functional
In short: as §1

For `CCCCCCCCCCCCCCCCCC[Si](C)(C)O[Si]1(O[Si](C)(C)CCCCCCCCCCCCCCCCCC)n2c3c4cc5ccccc5cc4c2/N=C2N=C(/N=c4/c5cc6ccccc6cc5/c(n41)=N/C1=NC(=N\3)/c3cc4ccccc4cc31)c1cc3ccccc3cc1\2`, the CC50 at 1 h [1] was 4.2 µM and the CC50 at 1 h [2] was 1.8 µM.
Work on `CC(C)(C)[Si](C)(C)O[Si]1(O[Si](C)(C)C(C)(C)C)n2c3c4cc5ccccc5cc4c2/N=C2N=C(/N=c4/c5cc6ccccc6cc5/c(n41)=N/C1=NC(=N\3)/c3cc4ccccc4cc31)c1cc3ccccc3cc1\2` yielded a CC50 at 1 h [1] of 36 µM and a CC50 at 1 h [2] of 12 µM.
For `CC(C)C(C)(C)[Si](C)(C)O[Si]1(O[Si](C)(C)C(C)(C)C(C)C)n2c3c4cc5ccccc5cc4c2/N=C2N=C(/N=c4/c5cc6ccccc6cc5/c(n41)=N/C1=NC(=N\3)/c3cc4ccccc4cc31)c1cc3ccccc3cc1\2`, the Tissue distribution (Mus musculus [3]) was 0.08 µg/g, the Blood clearance (Mus musculus [4]) was 0 µg/mL and the Blood clearance (Mus musculus [5]) was 0.02 µg/mL. It also gave a Blood clearance (Mus musculus [6]) of 9.12 µg/mL, a Ratio [7] of 5.9 and a Ratio [8] of 9.1. It also gave a Tissue distribution (Mus musculus [9]) of 0.9 µg/g, a Tissue distribution (Mus musculus [10]) of 0.98 µg/g and a Ratio [11] of 0.03. The Blood clearance (Mus musculus [12]) was 11.28 µg/mL, the Tissue distribution (Mus musculus [13]) was 0.08 µg/g and the CC50 at 1 h [1] was 6.5 µM. It also gave a Tissue distribution (Mus musculus [14]) of 0.46 µg/g, a Tissue distribution (Mus musculus [15]) of 0.32 µg/g and a Tissue distribution (Mus musculus [16]) of 0.43 µg/g. It also gave a Blood clearance (Mus musculus [17]) of 5.51 µg/mL, a Ratio [18] of 3.5 and a Blood clearance (Mus musculus [19]) of 0.21 µg/mL. The Tissue distribution (Mus musculus [20]) was 0.51 µg/g, the Ratio [21] was 6.4 and the Tissue distribution (Mus musculus [22]) was 0.77 µg/g. The Tissue distribution (Mus musculus [23]) was 0.44 µg/g, the Ratio [24] was 6.4 and the Tissue distribution (Mus musculus [25]) was 0.71 µg/g. The Tissue distribution (Mus musculus [26]) was 0.73 µg/g, the Tissue distribution (Mus musculus [27]) was 0.11 µg/g and the Tissue distribution (Mus musculus [28]) was 0.46 µg/g. The Blood clearance (Mus musculus [29]) was 2.06 µg/mL, the Tissue distribution (Mus musculus [30]) was 0.56 µg/g and the Ratio [31] was 0.04. For the same molecule, the Ratio [32] was 0.16, the Tissue distribution (Mus musculus [33]) was 0.13 µg/g and the Ratio [34] was 0.34. The Blood clearance (Mus musculus [35]) was 12.94 µg/mL, the Tissue distribution (Mus musculus [36]) was 0.65 µg/g and the CC50 at 1 h [2] was 5.5 µM. It also gave a Ratio [37] of 38, a Ratio [38] of 0.07 and a Tissue distribution (Mus musculus [39]) of 0.43 µg/g. The Tissue distribution (Mus musculus [40]) was 0.13 µg/g, the Ratio [41] was 10 and the Tissue distribution (Mus musculus [42]) was 0.51 µg/g. For the same molecule, the Tissue distribution (Mus musculus [43]) was 0.35 µg/g, the Ratio [44] was 3.6 and the Tissue distribution (Mus musculus [45]) was 0.09 µg/g. The Tissue distribution (Mus musculus [46]) was 0.36 µg/g, the Ratio [47] was 1.4 and the Ratio [48] was 0.7. It also gave a Tissue distribution (Mus musculus [49]) of 0.12 µg/g.
With `CCCCCC[Si](CCCCCC)(CCCCCC)O[Si]1(O[Si](CCCCCC)(CCCCCC)CCCCCC)n2c3c4cc5ccccc5cc4c2/N=C2N=C(/N=c4/c5cc6ccccc6cc5/c(n41)=N/C1=NC(=N\3)/c3cc4ccccc4cc31)c1cc3ccccc3cc1\2` the CC50 at 1 h [1] was 46 µM and the CC50 at 1 h [2] was 29 µM.
